Experimental data from different studies.
Protocols differ between the studies behind these lines.
Observed: enzyme activity
Mode: inhibitor
IGF1R: Insulin-like growth factor 1 receptor (IGF1R, Homo sapiens, UniProt P08069)
IGF1R phosphorylated: Insulin-like growth factor 1 receptor, phosphorylated (IGF1R, Homo sapiens, UniProt P08069)

For `CC(C)(C)c1nc(-c2cccc(NS(=O)(=O)c3c(F)cccc3F)c2F)c(-c2ccnc(N)n2)s1`, the remaining activity was 81% (IGF1R; radiometric; 1 µM).
`CCN(CC)c1ccc(C2=NNC(=O)CC2C)cc1[N+](=O)[O-]` (stereo not shown) has a remaining activity of 102% (IGF1R phosphorylated; 10 µM).
`CCCOc1ccc(OC)c(F)c1C(=O)c1ccc(C(=O)N[C@@H]2CNC[C@H]2NC(=O)c2ccc3[nH]ncc3c2)cc1` gave a remaining activity of 90% (IGF1R; 10 µM).
`Cc1ccc(NC(=O)c2ccc(C)c(C(F)(F)F)c2)cc1C#Cc1nn(C2CCC(O)CC2)c2ncnc(N)c12` (stereo not shown) has a remaining activity of 91% (IGF1R phosphorylated; 10 µM).
`Cc1cnc(NC2CCOCC2)nc1-n1cnc(C(=O)NC(CN)c2cc(F)cc(Cl)c2)c1` (stereo not shown) gave a remaining activity of 108% (IGF1R phosphorylated; radiometric; 1 µM).
The remaining activity of `FC(F)c1nc2ccccc2n1-c1nc(N2CCOCC2)nc(N2CCOCC2)n1` is reported as 87% (IGF1R; 10 µM).
`CCN(CC)CCNC(=O)c1c(C)[nH]c(/C=C2\C(=O)Nc3ccc(F)cc32)c1C` gave a remaining activity of 75% (IGF1R; 0.1 µM).
The remaining activity of `CC(C)(O)[C@H]1CC[C@H](Nc2ccc3ncc(-c4cccc(C(F)(F)F)c4)n3n2)CC1` is reported as 99.2% (IGF1R; 1 µM).
With `Cc1[nH]c(/C=C2\C(=O)Nc3ccc(F)cc32)c(C)c1C(=O)N[C@H]1CCN(C(=O)N(C)C)C1` the remaining activity was 115% (IGF1R; 0.1 µM).
The remaining activity of `Nc1nc(Nc2ccccc2)sc1C(=O)c1c(F)cccc1F` is reported as 80% (IGF1R; 10 µM).
For `O=C(Nc1cnn(-c2csc(C(=O)NC3COC3)c2)c1)Nc1c(F)cccc1Cl`, the remaining activity was 94.9% (IGF1R; 5 µM).
With `CC(C)(C)C(=O)c1sc(NC2CCCCC2)nc1N` the remaining activity was 118% (IGF1R; 10 µM).
The remaining activity of `COc1cc(Nc2cnc(C#N)c(O[C@H](C)CN(C)C)n2)ncc1-c1cnn(C)c1` is reported as 100% (IGF1R; radiometric; 1 µM).
